Data from ChEMBL document CHEMBL5634107, “The design, synthesis, and inhibition of Clostridioides difficile spore germination by acyclic and bicyclic tertiary amide analogs of cholate” (Eur J Med Chem, 2023).
pIC50: −log10 of the molar value.

Assays:
Clostridioides difficile [1] = experiment: Inhibition of spore germination in Clostridium difficile R20291 assessed as inhibition of spore germination measured every minute for 2 hrs by absorbance based analysis; format: functional, organism-based; conditions: R20291, 2 h
In short: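 Spores of strain R20291 diluted to OD580 1.0 in 100 mM sodium phosphate, pH 6.0, with 5 mg/mL sodium bicarbonate. Germinant is 6 mM taurocholate plus 12 mM glycine, with compound at various concentrations. OD580 is read every minute for 2 h and normalized to time zero. Value is fitted from percent germination versus log concentration.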

Clostridioides difficile [2] = experiment: Inhibition of spore germination in Clostridium difficile R20291 assessed as residual activity at 125 uM measured every minute for 2 hrs by absorbance based analysis relative to control; format: functional
In short: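 Single-concentration screen of R20291 spores (OD580 1.0) in 100 mM sodium phosphate, pH 6.0, with 5 mg/mL bicarbonate and 2.5% DMSO. Compound at 125 μM final, in triplicate, with 6 mM taurocholate and 12 mM glycine. OD580 is read each minute for 2 h, normalized to time zero, and compared with untreated spores.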

SMILES | pIC50 (Clostridioides difficile [1]) | Activity (Clostridioides difficile [2])
C[C@H](CCC(=O)N1CCCC1)[C@H]1CC[C@H]2[C@@H]3[C@H](O)C[C@@H]4C[C@H](O)CC[C@]4(C)[C@H]3C[C@H](O)[C@]12C | 4.42 | 29%
C[C@H](CCC(=O)N1CCc2ccccc2C1)[C@H]1CC[C@H]2[C@@H]3[C@H](O)C[C@@H]4C[C@H](O)CC[C@]4(C)[C@H]3C[C@H](O)[C@]12C |  | 78%
C[C@H](CCC(=O)N1CCc2cc(F)ccc21)[C@H]1CC[C@H]2[C@@H]3[C@H](O)C[C@@H]4C[C@H](O)CC[C@]4(C)[C@H]3C[C@H](O)[C@]12C | 6.40 | 5%
C[C@H](CCC(=O)N1CCc2cc(Br)ccc2C1)[C@H]1CC[C@H]2[C@@H]3[C@H](O)C[C@@H]4C[C@H](O)CC[C@]4(C)[C@H]3C[C@H](O)[C@]12C |  | 100%
C[C@H](CCC(=O)N1CCC(O)CC1)[C@H]1CC[C@H]2[C@@H]3[C@H](O)C[C@@H]4C[C@H](O)CC[C@]4(C)[C@H]3C[C@H](O)[C@]12C |  | 88%
Cc1ccc2c(c1)CCCN2C(=O)CC[C@@H](C)[C@H]1CC[C@H]2[C@@H]3[C@H](O)C[C@@H]4C[C@H](O)CC[C@]4(C)[C@H]3C[C@H](O)[C@]12C |  | 100%
C[C@H](CCC(=O)N1CCCCC1)[C@H]1CC[C@H]2[C@@H]3[C@H](O)C[C@@H]4C[C@H](O)CC[C@]4(C)[C@H]3C[C@H](O)[C@]12C | 4.43 | 15%
C[C@H](CCC(=O)N1CCc2ccccc21)[C@H]1CC[C@H]2[C@@H]3[C@H](O)C[C@@H]4C[C@H](O)CC[C@]4(C)[C@H]3C[C@H](O)[C@]12C | 6.00 | 4%
COc1ccc2c(c1)N(C(=O)CC[C@@H](C)[C@H]1CC[C@H]3[C@@H]4[C@H](O)C[C@@H]5C[C@H](O)CC[C@]5(C)[C@H]4C[C@H](O)[C@]13C)CC2 |  | 100%
C[C@H](CCC(=O)N(C)c1ccccc1)[C@H]1CC[C@H]2[C@@H]3[C@H](O)C[C@@H]4C[C@H](O)CC[C@]4(C)[C@H]3C[C@H](O)[C@]12C | 4.49 | 31%
C[C@H](CCC(=O)N1CCc2cc(Cl)ccc21)[C@H]1CC[C@H]2[C@@H]3[C@H](O)C[C@@H]4C[C@H](O)CC[C@]4(C)[C@H]3C[C@H](O)[C@]12C |  | 70%
C[C@H](CCC(=O)N1CCc2c(Cl)cccc21)[C@H]1CC[C@H]2[C@@H]3[C@H](O)C[C@@H]4C[C@H](O)CC[C@]4(C)[C@H]3C[C@H](O)[C@]12C |  | 95%
C[C@H](CCC(=O)N1CCCc2ccccc21)[C@H]1CC[C@H]2[C@@H]3[C@H](O)C[C@@H]4C[C@H](O)CC[C@]4(C)[C@H]3C[C@H](O)[C@]12C | 4.66 | 17%
Cc1ccc2c(c1)CCN2C(=O)CC[C@@H](C)[C@H]1CC[C@H]2[C@@H]3[C@H](O)C[C@@H]4C[C@H](O)CC[C@]4(C)[C@H]3C[C@H](O)[C@]12C |  | 100%
COc1ccc2c(c1)CCN(C(=O)CC[C@@H](C)[C@H]1CC[C@H]3[C@@H]4[C@H](O)C[C@@H]5C[C@H](O)CC[C@]5(C)[C@H]4C[C@H](O)[C@]13C)C2 |  | 100%
CCN(CC)C(=O)CC[C@@H](C)[C@H]1CC[C@H]2[C@@H]3[C@H](O)C[C@@H]4C[C@H](O)CC[C@]4(C)[C@H]3C[C@H](O)[C@]12C | 4.54 | 0.05%
C[C@H](CCC(=O)N1CCc2cc(Br)ccc21)[C@H]1CC[C@H]2[C@@H]3[C@H](O)C[C@@H]4C[C@H](O)CC[C@]4(C)[C@H]3C[C@H](O)[C@]12C |  | 90%
